Data from ChEMBL document CHEMBL1275284, “Therapeutic potential of sulindac hydroxamic acid against human pancreatic and colonic cancer cells” (Eur J Med Chem, 2010).
Calls of active or inactive are those of the source. The rule behind the calls is not given here.

Key:
HUVEC [1] = assay: Antiangiogenic activity in HUVEC assessed as inhibition of VEGF-induced cell proliferation at 0.1 uM after 96 hrs by haemocytometry; type: functional, cell-based; conditions: Homo sapiens
MIA PaCa-2 [2] = assay: Cytotoxicity against human MIAPaCa2 cells after 72 hrs by WST-1 assay; type: functional, cell-based; conditions: MIA PaCa-2, 72 h
MIA PaCa-2 [3] = assay: Induction of apoptosis in human MIAPaCa2 cells assessed as change in Bax to Bcl2 mRNA expression ratio at 200 uM after 24 hrs by RT-PCR assay relative to control; type: functional, cell-based
Outline: (§1)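 Cells exposed 24 h to 200 µM compound. bax and bcl-2 mRNA measured by semi-quantitative RT-PCR, normalized to GAPDH mRNA, and the bax:bcl-2 ratio compared with control. Mean ± SEM, n = 3.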

HUVEC [4] = assay: Antiangiogenic activity in HUVEC assessed as inhibition of bFGF-induced cell proliferation at 0.1 uM after 96 hrs by haemocytometry; type: functional, cell-based; conditions: Homo sapiens
MIA PaCa-2 [5] = assay: Induction of apoptosis in human MIAPaCa2 cells assessed as DNA internucleosomal fragmentation at 200 uM after 48 hrs relative to control; type: functional, cell-based
Outline: (§2)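 MIA PaCa-2 or COLO320 cells (DMEM, 10% FBS, 2.5% horse serum, 37 °C, 5% CO2) treated 48 h at 200 µM. Oligonucleosomal fragments in the cytoplasmic fraction measured, along with necrotic death, expressed relative to untreated control. Mean ± SEM, n = 3.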

[6] = Cytotoxicity against human COLO320 cells after 72 hrs by WST-1 assay; type: functional, cell-based; conditions: COLO 320, 72 h
COLO 320 [7] = assay: Induction of apoptosis in human COLO320 cells assessed as DNA internucleosomal fragmentation at 200 uM after 48 hrs relative to control; type: functional, cell-based; outline: as §2
MIA PaCa-2 [8] = assay: Induction of apoptosis in human MIAPaCa2 cells assessed as increase in caspase 3/7 activation at 200 uM after 24 hrs by spectrofluorimetry relative to control; type: functional
Outline: (§3)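 Caspase 3/7 activity assayed after 24 h exposure of cells to 200 µM compound. Fluorescent signal of treated cells expressed as a ratio to that of vehicle-only untreated cells. Mean ± SEM, n = 3.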

COLO 320 [9] = assay: Induction of apoptosis in human COLO320 cells assessed as increase in Bax to Bcl2 mRNA expression ratio at 200 uM after 24 hrs by RT-PCR assay relative to control; type: functional; outline: as §1
COLO 320 [10] = assay: Induction of apoptosis in human COLO320 cells assessed as increase in caspase 3/7 activation at 200 uM after 24 hrs by spectrofluorimetry relative to control; type: functional; outline: as §3
HUVEC [11] = assay: Cytotoxicity against HUVEC at 0.1 uM after 96 hrs by trypan blue exclusion test; type: cell-based; conditions: human

CSc1ccc(/C=C2/C(C)=C(CC(=O)O)c3cc(F)ccc32)cc1 [SULINDAC SULFIDE]
Activity (HUVEC [1]): Active | IC50 (MIA PaCa-2 [2]): 146 µM | Activity (MIA PaCa-2 [3]): inactive | Activity (HUVEC [4]): Active | Activity (MIA PaCa-2 [5]): inactive | IC50 [6]: 38.7 µM | Activity (COLO 320 [7]): inactive

CSc1ccc(C=C2C(C)=C(CC(=O)NO)c3cc(F)ccc32)cc1
fold change (FC) (MIA PaCa-2 [8]): 5 | Activity (HUVEC [1]): Active | IC50 (MIA PaCa-2 [2]): 32 µM | Activity (COLO 320 [9]): 130% | Activity (MIA PaCa-2 [3]): inactive | fold change (FC) (COLO 320 [10]): 5 | Activity (HUVEC [4]): Active | Activity (MIA PaCa-2 [5]): inactive | Activity (HUVEC [11]): Non-toxic | IC50 [6]: 6 µM | Activity (COLO 320 [7]): inactive

CC1=C(CC(=O)NO)c2cc(F)ccc2C1=Cc1ccc([S+](C)[O-])cc1 (stereo not drawn)
fold change (FC) (MIA PaCa-2 [8]): 5 | Activity (HUVEC [1]): Active | IC50 (MIA PaCa-2 [2]): 64.1 µM | fold change (FC) (COLO 320 [10]): 5 | Activity (HUVEC [4]): Active | Activity (MIA PaCa-2 [5]): inactive | Activity (HUVEC [11]): Non-toxic | IC50 [6]: 62.5 µM | Activity (COLO 320 [7]): inactive

CC1=C(CC(=O)O)c2cc(F)ccc2/C1=C\c1ccc(S(C)(=O)=O)cc1 [EXISULIND]
Activity (HUVEC [1]): Active | IC50 (MIA PaCa-2 [2]): > 200 µM | Activity (HUVEC [4]): Active | Activity (MIA PaCa-2 [5]): inactive | IC50 [6]: > 200 µM | Activity (COLO 320 [7]): inactive

CC1=C(CC(=O)NO)c2cc(F)ccc2C1=Cc1ccc(S(C)(=O)=O)cc1
fold change (FC) (MIA PaCa-2 [8]): 5 | Activity (HUVEC [1]): Active | IC50 (MIA PaCa-2 [2]): 44.4 µM | fold change (FC) (COLO 320 [10]): 5 | Activity (HUVEC [4]): Active | Activity (MIA PaCa-2 [5]): inactive | Activity (HUVEC [11]): Non-toxic | IC50 [6]: 26.2 µM | Activity (COLO 320 [7]): inactive

CC1=C(CC(=O)O)c2cc(F)ccc2/C1=C\c1ccc([S+](C)[O-])cc1 (stereo not drawn) [SULINDAC]
IC50 (MIA PaCa-2 [2]): > 200 µM | Activity (MIA PaCa-2 [5]): inactive | IC50 [6]: > 200 µM | Activity (COLO 320 [7]): inactive

CC1(C)OC(=O)C(c2cccc(F)c2)=C1c1ccc(S(C)(=O)=O)cc1
IC50 (MIA PaCa-2 [2]): > 200 µM | IC50 [6]: > 200 µM
